Experimental data as given in ChEMBL document CHEMBL4152323, “N-(1,3,4-oxadiazol-2-yl)benzamide analogs, bacteriostatic agents against methicillin- and vancomycin-resistant bacteria” (Eur J Med Chem, 2018).
≈ marks a conversion by molar mass, not a printed value. Calls of active or inactive are those of the source. No cut-off for these calls is given here.

Experiments:
Staphylococcus aureus [1] = assay: Bacteriostatic activity against methicillin-resistant Staphylococcus aureus NRS119 clinical isolate after 20 hrs by broth microdilution method; format: functional; conditions: NRS119, 20 h
How it was run: (§1)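 Broth microdilution MIC over 128 to 1 μg/mL, run alongside methicillin, linezolid and vancomycin. MIC taken as the lowest concentration with no visible growth.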

Staphylococcus aureus [2] = assay: Bactericidal activity against methicillin-resistant Staphylococcus aureus USA700 NRS386 clinical isolate preincubated for 20 hrs followed by TSA plating and measured after 18 hrs; format: functional
Staphylococcus aureus [3] = assay: Bactericidal activity against vancomycin-resistant Staphylococcus aureus VRS12 clinical isolate preincubated for 20 hrs followed by TSA plating and measured after 18 hrs; format: functional
Enterococcus faecalis [4] = assay: Bacteriostatic activity against Enterococcus faecalis ATCC 29212 after 20 hrs by broth microdilution method; format: functional; conditions: ATCC 29212, 20 h; how it was run: as §1
Staphylococcus aureus [5] = assay: Bactericidal activity against methicillin-resistant Staphylococcus aureus USA800 NRS387 clinical isolate preincubated for 20 hrs followed by TSA plating and measured after 18 hrs; format: functional
Enterococcus faecalis [6] = assay: Bacteriostatic activity against vancomycin-resistant Enterococcus faecalis ATCC 51575 after 20 hrs by broth microdilution method; format: functional; conditions: ATCC 51575, 20 h; how it was run: as §1
Enterococcus faecium [7] = assay: Bactericidal activity against vancomycin-resistant Enterococcus faecium ATCC 700221 clinical isolate preincubated for 20 hrs followed by TSA plating and measured after 18 hrs; format: functional
How it was run: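 MBC: 4 μL from wells with no growth in the MIC plate (Brain Heart Infusion broth, 37 °C, at least 20 h) spotted onto Tryptic Soy Agar. Read after at least 18 h at 37 °C.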

Staphylococcus aureus [8] = assay: Bacteriostatic activity against methicillin-resistant Staphylococcus aureus USA500 NRS385 clinical isolate after 20 hrs by broth microdilution method; format: functional; conditions: USA500 NRS385, 20 h; how it was run: as §1
Staphylococcus aureus [9] = assay: Bactericidal activity against methicillin-resistant Staphylococcus aureus NRS119 clinical isolate preincubated for 20 hrs followed by TSA plating and measured after 18 hrs; format: functional
Staphylococcus aureus [10] = assay: Bacteriostatic activity against vancomycin-resistant Staphylococcus aureus VRS12 clinical isolate after 20 hrs by broth microdilution method; format: functional; conditions: VRS12, 20 h; how it was run: as §1
Staphylococcus aureus [11] = assay: Bactericidal activity against methicillin-resistant Staphylococcus aureus USA400 NRS123 clinical isolate preincubated for 20 hrs followed by TSA plating and measured after 18 hrs; format: functional
Staphylococcus aureus [12] = assay: Antibacterial activity against methicillin-resistant Staphylococcus aureus USA300 at 6 ug/ml preincubated up to12 hrs followed by agar plating and measured after 18 to 20 hrs by time-kill assay; format: functional, organism-based
Staphylococcus aureus [13] = assay: Bacteriostatic activity against methicillin-resistant Staphylococcus aureus USA700 NRS386 clinical isolate after 20 hrs by broth microdilution method; format: functional; conditions: USA700 NRS386, 20 h; how it was run: as §1
Staphylococcus aureus [14] = assay: Bacteriostatic activity against methicillin-resistant Staphylococcus aureus USA300 NRS384 clinical isolate after 20 hrs by broth microdilution method; format: functional; conditions: USA300 NRS384, 20 h; how it was run: as §1
Enterococcus faecium [15] = assay: Bacteriostatic activity against vancomycin-resistant Enterococcus faecium ATCC 700221 clinical isolate after 20 hrs by broth microdilution method; format: functional; conditions: ATCC 700221, 20 h
How it was run: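 Broth microdilution MIC over 128 to 1 μg/mL in Brain Heart Infusion broth, 37 °C for at least 20 h. MIC taken as the lowest concentration with no visible growth.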

Staphylococcus aureus [16] = assay: Bacteriostatic activity against methicillin-resistant Staphylococcus aureus USA400 NRS123 clinical isolate after 20 hrs by broth microdilution method; format: functional; conditions: USA400 NRS123, 20 h; how it was run: as §1
Staphylococcus aureus [17] = assay: Bactericidal activity against vancomycin-intermediate Staphylococcus aureus NRS1 clinical isolate preincubated for 20 hrs followed by TSA plating and measured after 18 hrs; format: functional
Staphylococcus aureus [18] = assay: Bacteriostatic activity against Staphylococcus aureus ATCC 25923 after 20 hrs by broth microdilution method; format: functional; conditions: ATCC 25923, 20 h; how it was run: as §1
Staphylococcus aureus [19] = assay: Bactericidal activity against methicillin-resistant Staphylococcus aureus USA500 NRS385 clinical isolate preincubated for 20 hrs followed by TSA plating and measured after 18 hrs; format: functional
Staphylococcus aureus [20] = assay: Bacteriostatic activity against methicillin-resistant Staphylococcus aureus ATCC 33592 after 20 hrs by broth microdilution method; format: functional; conditions: ATCC 33592, 20 h; how it was run: as §1
Staphylococcus aureus [21] = assay: Bactericidal activity against methicillin-resistant Staphylococcus aureus USA300 NRS384 clinical isolate preincubated for 20 hrs followed by TSA plating and measured after 18 hrs; format: functional
Listeria monocytogenes = assay: Bacteriostatic activity against Listeria monocytogenes ATCC 19115 after 20 hrs by broth microdilution method; format: functional; conditions: ATCC 19115, 20 h
How it was run: (§2)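 MIC by broth microdilution across 128 to 1 μg/mL in 96-well plates, 37 °C for at least 20 h. MIC is the lowest concentration with no visible growth.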

Staphylococcus aureus [22] = assay: Antibacterial activity against methicillin-resistant Staphylococcus aureus USA300 at 12 ug/ml preincubated for 24 hrs followed by agar plating and measured after 18 to 20 hrs by time-kill assay relative to control; format: functional
Staphylococcus aureus [23] = assay: Antibacterial activity against methicillin-resistant Staphylococcus aureus USA300 in BALB/c mouse wound infection model assessed as reduction in bacterial burden in wound at 2% administered topically bid for 5 days relative to control; format: functional; design: scale not given: the % may be the effect or the level left
How it was run: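 Female BALB/c mice, eight weeks old, n = 5 per group, injected intradermally with 40 μL of 1.32×10^9 CFU/mL MRSA USA300. Once an abscess or open wound formed, it was treated topically twice daily for five days with 2% agent in petroleum jelly, with vehicle as control. Wound tissue excised 12 h after the last dose, homogenized in PBS, diluted and plated on mannitol salt agar for 16 h or more at 37 °C. CFU reduction calculated against vehicle.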

[24] = Ratio of non toxic concentration for human Caco2 cells to MIC for methicillin-resistant Staphylococcus aureus ATCC 33592; format: toxicity; conditions: Caco-2 cells
Staphylococcus aureus [25] = assay: Bacteriostatic activity against methicillin-resistant Staphylococcus aureus USA800 NRS387 clinical isolate after 20 hrs by broth microdilution method; format: functional; conditions: USA800 NRS387, 20 h; how it was run: as §1
Staphylococcus aureus [26] = assay: Bacteriostatic activity against methicillin-resistant Staphylococcus aureus USA400 NRS123 measured over 14 days by broth microdilution method
Staphylococcus aureus [27] = assay: Antibacterial activity against Staphylococcus aureus assessed as growth inhibition at 16 ug/ml after 24 hrs; format: functional, organism-based
How it was run: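 S. aureus grown in Mueller Hinton Broth to early exponential phase, then exposed to compound (16 μg/mL; DMSO stocks 10 mg/mL) or DMSO in duplicate, 37 °C for 24 h. OD600 read; percent normalized OD600 = (X − media blank)/(DMSO control − media blank) × 100.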

Caco-2 = assay: Cytotoxicity against human Caco2 cells assessed as decrease in cell viability up to 128 ug/ml after 24 hrs by MTS assay; format: cell-based; conditions: caco-2, 24 h
How it was run: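 Caco-2 cells were grown in DMEM with 20% FBS, 1X non-essential amino acids and penicillin-streptomycin at 37 °C, 5% CO2. Viability is % of DMSO-treated cells.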

Staphylococcus aureus [28] = assay: Potency index, ratio of methicillin MIC to test compound MIC for methicillin-resistant Staphylococcus aureus ATCC 33592; format: functional
Staphylococcus aureus [29] = assay: Bacteriostatic activity against vancomycin-intermediate Staphylococcus aureus NRS1 clinical isolate after 20 hrs by broth microdilution method; format: functional; conditions: NRS1, 20 h; how it was run: as §1
[30] = Ratio of non toxic concentration for mouse J774 cells to MIC for methicillin-resistant Staphylococcus aureus ATCC 33592; format: toxicity
Pseudomonas aeruginosa = assay: Bacteriostatic activity against Pseudomonas aeruginosa ATCC 15442 after 20 hrs by broth microdilution method; format: functional; conditions: ATCC 15442, 20 h; how it was run: as §2
Enterococcus faecalis [31] = assay: Potency index, ratio of vancomycin MIC to test compound MIC for vancomycin-resistant Enterococcus faecalis ATCC 51575
Escherichia coli [32] = assay: Bacteriostatic activity against AcrAB-tolC deficient Escherichia coli JW5503-1 after 20 hrs by broth microdilution method; format: functional; conditions: JW5503-1, 20 h; how it was run: as §2
J774 = assay: Cytotoxicity against mouse J774 cells assessed as decrease in cell viability up to 128 ug/ml after 24 hrs by MTS assay; format: cell-based; conditions: j774, 24 h
Escherichia coli [33] = assay: Bacteriostatic activity against Escherichia coli BW25113 after 20 hrs by broth microdilution method; format: functional; conditions: BW25113, 20 h; how it was run: as §2
Staphylococcus aureus [34] = assay: Ratio of MIC for methicillin-resistant Staphylococcus aureus USA400 NRS123 measured after 10th to 14th passage to MIC for methicillin-resistant Staphylococcus aureus USA400 NRS123 measured prior 10th to 14th passage; format: functional
How it was run: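 MRSA USA400 (NRS123) passaged serially, once a day, over 14 passages in two weeks. Broth microdilution MIC of test agent and ciprofloxacin measured after each passage. A four-fold MIC shift taken as resistance.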

Klebsiella pneumoniae = assay: Bacteriostatic activity against Klebsiella pneumoniae BAA 1706 after 20 hrs by broth microdilution method; format: functional; conditions: BAA 1706, 20 h; how it was run: as §2
Acinetobacter baumannii = assay: Bacteriostatic activity against Acinetobacter baumannii ATCC 19606 after 20 hrs by broth microdilution method; format: functional; conditions: ATCC 19606 = CIP 70.34 = JCM 6841, 20 h; how it was run: as §2

| SMILES | MIC (Staphylococcus aureus [1]) [µg/mL] | MBC (Staphylococcus aureus [2]) [µg/mL] | MBC (Staphylococcus aureus [3]) [µg/mL] | MIC (Enterococcus faecalis [4]) [µg/mL] | MBC (Staphylococcus aureus [5]) [µg/mL] | MIC (Enterococcus faecalis [6]) [µg/mL] | MBC (Enterococcus faecium [7]) [µg/mL] | MIC (Staphylococcus aureus [8]) [µg/mL] | MBC (Staphylococcus aureus [9]) [µg/mL] | MIC (Staphylococcus aureus [10]) [µg/mL] | MBC (Staphylococcus aureus [11]) [µg/mL] | MIC (Staphylococcus aureus [13]) [µg/mL] | MIC (Staphylococcus aureus [14]) [µg/mL] | MIC (Enterococcus faecium [15]) [µg/mL] | MIC (Staphylococcus aureus [16]) [µg/mL] | MBC (Staphylococcus aureus [17]) [µg/mL] | MIC (Staphylococcus aureus [18]) [µg/mL] | MBC (Staphylococcus aureus [19]) [µg/mL] | MIC (Staphylococcus aureus [20]) [µg/mL] | MBC (Staphylococcus aureus [21]) [µg/mL] | also measured |
| --- | --- | --- | --- | --- | --- | --- | --- | --- | --- | --- | --- | --- | --- | --- | --- | --- | --- | --- | --- | --- | --- |
| CN[C@H](CC(C)C)C(=O)N[C@H]1C(=O)N[C@@H](CC(N)=O)C(=O)N[C@H]2C(=O)N[C@H]3C(=O)N[C@H](C(=O)N[C@H](C(=O)O)c4cc(O)cc(O)c4-c4cc3ccc4O)[C@H](O)c3ccc(c(Cl)c3)Oc3cc2cc(c3O[C@@H]2O[C@H](CO)[C@@H](O)[C@H](O)[C@H]2O[C@H]2C[C@](C)(N)[C@H](O)[C@H](C)O2)Oc2ccc(cc2Cl)[C@H]1O [VANCOMYCIN] | ≤ 1 | ≤ 1 | > 128 | 2 (≈ 1.38 µM) | 2 (≈ 1.38 µM) | > 128 | > 128 | ≤ 1 | ≤ 1 | > 128 | ≤ 1 | ≤ 1 | ≤ 1 | > 128 | ≤ 1 | 4 (≈ 2.76 µM) | 1 to 2 (≈ 0.69 to 1.38 µM) | 2 (≈ 1.38 µM) | 1 to 2 (≈ 0.69 to 1.38 µM) | ≤ 1 | Activity (Staphylococcus aureus [12]): Active; MIC (Listeria monocytogenes): 1 µg/mL (≈ 0.69 µM) |
| C[C@@H]1C[C@H](C)CN(S(=O)(=O)c2ccc(C(=O)Nc3nnc(-c4cccs4)o3)cc2)C1 (mixture of isomers) | 2 | > 128 | > 128 | 4 | > 128 | 4 | 128 | 2 | > 128 | 2 | > 128 | 2 | 2 | 2 | 2 | > 128 | 2 to 4 | > 128 | 2 to 4 | > 128 | Activity (Staphylococcus aureus [22]): 2.01 deltalog10CFU/ml; Activity (Staphylococcus aureus [23]): 72.41%; selectivity ratio [24]: 63; MIC (Staphylococcus aureus [25]): 2 µg/mL; Activity (Staphylococcus aureus [26]): Active; growth inhibition (GI) (Staphylococcus aureus [27]): Active; Activity (Caco-2): Non-Toxic; Ratio (Staphylococcus aureus [28]): > 64; MIC (Staphylococcus aureus [29]): 2 µg/mL; selectivity ratio [30]: 63; MIC (Pseudomonas aeruginosa): > 128 µg/mL; Ratio (Enterococcus faecalis [31]): >32; MIC (Escherichia coli [32]): 2 µg/mL; Activity (J774): Non-Toxic; MIC (Escherichia coli [33]): > 128 µg/mL; Ratio (Staphylococcus aureus [34]): 1; MIC (Klebsiella pneumoniae): > 128 µg/mL; MIC (Acinetobacter baumannii): 128 µg/mL; MIC (Listeria monocytogenes): 4 µg/mL |
